# High-throughput results as filed in PubChem.
# An excerpt weighted towards active compounds, which were near 4% of everything screened.
# rRNA inh HTS – reduced GFP signal of wild-type E. coli, primary screen, bacterial rRNA inhibitor project, GFP/RFP fluorescence, OD600, single point. E. coli WT GFP vs humanized-ribosome RFP mutants, 24 h; hits give low values; DMSO median 0, no signal -100. GFP signal change (wild-type ribosome), % (test concentration not listed). 350,000 compounds, 1.6% hits. AID 720706, 2013;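 active = significant combined selectivity score with lowered wild-type GFP, culture density cut under 30%, mutant RFP and density less affected; inactive = any of these conditions unmet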
# FGF22 binding – binders of human FGF22 protein, primary screen, FGF22 synaptogenesis inhibitor project, biophysical, thermal shift, single point. Fibroblast growth factor 22 (Homo sapiens), Q9HCT0. recombinant FGF22 thermal shift, SYPRO orange fluorescence; percent of sucrose octasulfate shift, DMSO zero. activity (Tm shift, normalised), % at 9.99 µM. 340,000 compounds, 1.5% hits. AID 651658, 2012;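 active = mean Tm shift, scaled 0 neutral to 100 positive control, at about 1.3% or above, every replicate too, limit read from the data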
# E-selectin induc – E-selectin induction in HUVECs, primary screen, imaging, HUVEC, immunofluorescence imaging, single point | P16581 | activation, % at 7.58 µM | normalized: neutral wells 0, TNF-alpha wells 100 | 260,000 compounds, 0.37% hits;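 active = mean E-selectin-positive cell signal at least 10% of the positive control, reached in at least 60% of replicates, without over 20% cell loss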
# Target sequence (P16581 whole entry, looked up): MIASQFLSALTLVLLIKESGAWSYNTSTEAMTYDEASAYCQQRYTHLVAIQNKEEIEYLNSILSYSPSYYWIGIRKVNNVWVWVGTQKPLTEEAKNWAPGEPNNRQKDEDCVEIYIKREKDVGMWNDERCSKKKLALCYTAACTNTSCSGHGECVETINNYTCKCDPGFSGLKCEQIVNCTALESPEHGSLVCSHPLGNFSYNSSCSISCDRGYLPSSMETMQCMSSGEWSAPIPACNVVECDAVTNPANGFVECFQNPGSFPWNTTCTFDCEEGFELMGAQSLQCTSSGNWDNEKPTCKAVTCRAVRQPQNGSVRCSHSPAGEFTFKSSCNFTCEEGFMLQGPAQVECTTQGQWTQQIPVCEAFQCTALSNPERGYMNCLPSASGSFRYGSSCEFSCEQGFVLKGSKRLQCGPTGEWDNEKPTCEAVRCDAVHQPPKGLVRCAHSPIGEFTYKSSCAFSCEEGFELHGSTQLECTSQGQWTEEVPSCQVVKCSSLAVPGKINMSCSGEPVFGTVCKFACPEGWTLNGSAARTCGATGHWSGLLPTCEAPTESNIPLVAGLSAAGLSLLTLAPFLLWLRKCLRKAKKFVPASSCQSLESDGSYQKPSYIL
#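 Assay system: HUVEC primary endothelial cells. Input: 3,000 HUVEC seeded per well. Doses: one compound dose added by pin transfer. Read-out basis: % PE-positive cells. Benchmarks: TNF-alpha high, DMSO low. Detection: immunofluorescence imaging. Buffer or medium: EGM-2, gelatin.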
# FN deposition inh – inhibitors of fibronectin matrix deposition, primary screen, AH1F cells, Alexa488-fibronectin fluorescence, plate reader; AH1F fibroblasts, overnight; inhibition, % at 12.6 µM; 350,000 compounds, 0.086% hits;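 active = mean inhibition across replicates of 30% or more, regardless of how many single replicates reach that level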;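 note: positive control wells lacked labelled fibronectin entirely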
#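 Schedule: 1 h cell adhesion before compound, then overnight fibronectin incubation; test system: AH1F fibroblast monolayer depositing Alexa488-labelled fibronectin into matrix; quantity: 10000 AH1F cells per well; probe or stimulus: fluorescent fibronectin at 24 nM final; signal: fluorescence, ex 485 nm, em 525 nm; evaluation: percent inhibition as loss of matrix-bound fibronectin fluorescence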
# Statin myotox sup – suppressors of statin myotoxicity in C2C12 myotubes, primary screen, cell-based, single point, plate reader | C2C12 myotubes + simvastatin, ATP luminescence, 48 h; scaled: DMSO 0, geranylgeraniol control 100 | rescue of ATP level, % at 7.49 µM | 330,000 compounds, 0.78% hits | AID 602340, 2012;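 active = mean ATP rescue above about 67%, or every replicate alone reaching that limit, limit read from the data, passing the limit was not always enough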;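 note: myotubes were challenged with 10 µM simvastatin during compound exposure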
# SIRT5 block – SIRT5 desuccinylase inhibitors, primary screen, biochemical, fluorescence imaging, single point, set 5; NAD-dependent protein deacylase sirtuin-5, mitochondrial (Homo sapiens), Q9NXA8; Purified SirT5, succinyl-peptide AMC, trypsin-coupled fluorescence; inhibition, % at 15 µM; 330,000 compounds, 1.1% hits; in the data active = inhibition above about 15%
# The depositor's hits bear a star; / = no result shown.
SMILES,rRNA inh HTS,FGF22 binding,E-selectin induc,FN deposition inh,Statin myotox sup,SIRT5 block
Cc1nn(-c2ccccc2)c(Cl)c1/C=C1\SC(=S)N(CCCCCC(=O)O)C1=O,-31.5*,-0.2,/,0.3,17.0,5.3
CCOC(=O)c1sc(=S)n(-c2ccc(Cl)cc2)c1SC,/,/,/,-8.8,104.9*,/
Cc1noc(NS(=O)(=O)c2ccc(NC(=O)c3cc(S(=O)(=O)N(C)c4ccccc4)ccc3Cl)cc2)c1C,-35.1,0.3,/,-13.3,4.4,1.4
O=C1C/C(=C/NCc2ccccc2)C(=O)N1,/,/,/,/,95.2*,/
O=C(C[C@@H]1CC[C@@H]2[C@H](COC[C@H](O)CN2CC2CCCCC2)O1)NCc1ccc(Cl)cc1,-58.0,-0.2,-0.1,3.7,45.6,3.5
CCC(=O)N1C[C@H](C)[C@@H](OC)CN(C)C(=O)c2cc(NC(=O)CC(F)(F)F)ccc2OC[C@@H]1C,1.9,/,/,-1.5,/,/
CCC(C)C(=O)Nc1nnc(SCC(=O)Nc2ccccc2F)s1 (centres undefined),1.1,43.7*,-1.8,-2.0,/,-1.7
CCOC(=O)C1=C(CS(=O)(=O)c2ccccc2)NC(=O)NC1c1cccc(OC)c1 (centres undefined),0.8,43.9*,/,-14.2,/,0.2
CCOC(=O)c1ccc(-n2c(N)c(C(=O)NCc3ccco3)sc2=S)cc1,-26.1*,-0.1,/,/,18.2,1.0
C[C@@H]1CN([C@H](C)CO)C(=O)c2cc(NC(=O)CCCN(C)C)ccc2O[C@@H]1CN(C)C(=O)Nc1ccc2c(c1)OCO2,-1.3,0.3,-3.1,-1.1,-12.1,-0.8
Cc1cc(C)nc(NC(=O)/C=C/c2cccs2)c1,-26.6*,0.1,/,/,-11.8,0.0
COc1ccc(-n2c(-c3ccc(Cl)cc3Cl)n[nH]c2=S)c(OC)c1,-32.5*,-0.5,0.0,0.1,3.1,-1.0
C[C@H]1CN([C@@H](C)CO)C(=O)c2cc(NS(=O)(=O)c3cccs3)ccc2O[C@H]1CN(C)C(=O)Nc1ccccc1,-0.4,-0.2,0.1,/,-17.8,-1.9
CN1CCN(NC(=S)NC2CCCC2)CC1,/,43.3*,/,1.7,/,0.7
CN(C)CCCNc1c2c(nc3cc(-c4cccc(F)c4)nn13)CCC2,22.8,-0.2,/,0.6,9.4,-0.3
CNc1ccccc1C(C)(C)c1cc(-c2cccc(Br)c2)no1,-21.9,43.3*,83.6*,/,-24.6,-2.4
C[C@H](CO)N1C[C@H](C)[C@@H](CN(C)C(=O)c2cnccn2)Oc2ncc(-c3cccc(C#N)c3)cc2C1=O,2.6,0.1,-0.5,13.4,4.7,/
O=C(CSCCO)N1CCc2ccccc21,/,/,/,-21.8,115.8*,/
O=C(C[C@H]1C=C[C@H](NC(=O)NC2CCCCC2)[C@@H](CO)O1)NCc1ccc(Cl)cc1,/,0.0,0.4,/,2.6,2.9
Fc1cccc(Cl)c1Cn1nnc(-c2ccc(N3CCOCC3)cc2)n1,/,/,/,0.5,99.2*,/
CC(=O)c1ccc(N(C(=O)c2ccco2)C(C(=O)NC2CCCC2)c2ccc(N3CCOCC3)cc2)cc1 (centres undefined),14.0,43.7*,/,-17.9,1.3,0.7
COc1ccc(S(=O)(=O)N(C)C[C@H]2OCCCC[C@@H](C)Oc3ccc(NS(=O)(=O)c4cn(C)cn4)cc3C(=O)N([C@@H](C)CO)C[C@H]2C)cc1,-3.6,-0.1,/,2.1,/,16.0*
Cc1ccc(S(=O)(=O)N[C@@H]2CC[C@H](CCn3cc(C4CCCCC4)nn3)O[C@H]2CO)cc1,-3.7,0.2,0.4,-2.4,13.8,11.0
CCc1nnc(NS(=O)(=O)c2ccc(NC(=O)c3ccccc3OC)cc2)s1,-3.1,-0.3,/,1.9,3.2,-0.3
COc1ccc2c3c([nH]c2c1)[C@@H](CO)N(C)CC31CN(C(=O)c2cccnc2)C1,0.6,/,/,/,/,/
SMILES,rRNA inh HTS,FGF22 binding,E-selectin induc,FN deposition inh,Statin myotox sup,SIRT5 block
O=C1C=C(c2cccs2)CC(c2cccs2)C1n1cnc([N+](=O)[O-])c1 (centres undefined),/,/,/,/,0.1,/
O=c1cnnc(SCc2ccc([N+](=O)[O-])cc2)[nH]1,/,43.5*,/,-7.1,/,-0.7
CCOC(=O)CC1(C)Sc2ccccc2N1S(=O)(=O)c1ccc(C)cc1 (centres undefined),-5.3,43.0*,0.5,6.1,/,/
C[C@@H]1CN([C@@H](C)CO)C(=O)c2cc(NS(=O)(=O)c3ccccc3)ccc2O[C@@H](C)CCCCO[C@@H]1CN(C)S(=O)(=O)c1ccc(F)cc1,0.1,-0.2,0.2,/,21.3,22.3*
O=C(O)C1Nc2c(O)cc(Cl)c([N+](=O)[O-])c2C2C=CCC12 (centres undefined),-15.2,2.7*,/,0.7,/,/
Cc1cccc(Oc2ccc(Cl)cc2N)c1,-48.9,-0.1,/,/,1.4,112.0*
COCC(=O)N1[C@@H](CO)[C@@H]2c3ccccc3N(C(=O)c3ccccc3F)C[C@@H]21,3.4,-0.4,-0.1,/,20.5,7.7
COc1ccc(NC(=O)Nc2ccc3c(c2)C(=O)N([C@@H](C)CO)C[C@H](C)[C@@H](CN(C)C(=O)Nc2ccc4c(c2)OCO4)OCCCC[C@H](C)O3)cc1,-2.4,-1.0,0.1,/,/,8.3
CN(C)CC(=O)Nc1ccc2c(c1)[C@H]1C[C@H](CC(=O)NCCc3ccccc3)O[C@@H](CO)[C@H]1O2,0.1,-0.4,-0.5,/,0.7,-0.8
C[C@@H]1CN([C@H](C)CO)C(=O)c2cccc(NS(=O)(=O)c3ccccc3)c2O[C@H]1CN(C)Cc1ccncc1,2.1,0.0,0.1,/,-2.8,-3.6
C[C@H]1CN([C@@H](C)CO)C(=O)c2cc(NS(=O)(=O)c3ccc(F)cc3)ccc2O[C@@H]1CN(C)Cc1ccncc1,0.3,-0.1,-2.8,/,12.1,-1.1
